Source: ChEMBL document CHEMBL3259606, “Discovery of novel inhibitors targeting the macrophage migration inhibitory factor via structure-based virtual screening and bioassays” (J Med Chem, 2014)
Activity calls are given as the source filed them. The calls are words filed in the database; no cut-off is given here.

Tests used:
[1] = target: T1, Macrophage migration inhibitory factor (Homo sapiens, UniProt P14174); assay: (§1) Inhibition of recombinant human MIF tautomerase activity expressed in Escherichia coli using L-dopachrome methyl ester as substrate incubated for 30 mins prior to substrate addition measured for 3 mins
T1 sequence (P14174 whole entry): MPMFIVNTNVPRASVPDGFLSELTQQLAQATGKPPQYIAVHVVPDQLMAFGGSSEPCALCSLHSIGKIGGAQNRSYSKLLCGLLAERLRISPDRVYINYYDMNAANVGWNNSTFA

[2] = target: T2, Macrophage migration inhibitory factor (Homo sapiens) (UniProt P14174); assay: Inhibition of recombinant MIF (unknown origin)-induced mouse RAW264.7 cell chemotactic migration at 20 uM preincubated for 30 mins followed by macrophage addition measured every 15 mins for 4 hrs relative to control
T2 sequence (whole entry): T1 sequence (P14174 whole entry)
Procedure, shortened: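 Recombinant MIF with or without compound placed in the lower chamber of a CIM-16 plate 30 min before RAW 264.7 cells (20,000/well, serum-free medium) added to the upper chamber. Impedance-based migration on xCELLigence RTCA-DP read every 15 min for 4 h. Heat-inactivated MIF as negative control; % of MIF-alone migration; mean ± SD, n = 3.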

[3] = target: T2, Macrophage migration inhibitory factor (Homo sapiens); assay: as §1
[4] = target: T2, Macrophage migration inhibitory factor (Homo sapiens); assay: Inhibition of recombinant MIF (unknown origin)-induced ERK1/2 phosphorylation in mouse RAW264.7 cells at 20 uM preincubated for 30 mins followed by protein addition measured after 20 mins by Western blot analysis relative to control; type: cell-based
Procedure, shortened: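 RAW 264.7 cells given compound 30 min before MIF (0.1 μg/mL). Lysates taken 20 min after stimulation, separated on 12% SDS-PAGE and immunoblotted for phospho-ERK1/2 and total ERK1/2 (loading control), ECL detection. Densitometry expressed as % of MIF-alone band intensity.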

[5] = target: T2, Macrophage migration inhibitory factor (Homo sapiens); assay: (§2) Inhibition of recombinant MIF (unknown origin)-mediated glucocorticoid overriding activity in LPS-stimulated mouse RAW264.7 cells assessed as inhibition of dexamethasone-induced intracellular TNF-alpha production at 20 uM preincubated for 30 mins followed by LPS challenge measured at 4 hrs by ELISA relative to control; type: cell-based
Procedure, shortened: (§3)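 RAW 264.7 cells, 5 × 10^4/well in triplicate, pretreated 30 min with dexamethasone (0.1 μM) plus recombinant MIF (0.2 μM) with or without compound, then stimulated with LPS (0.1 μg/mL). TNF-α in supernatant by sandwich ELISA at 4 h; NO in supernatant by Griess reagent at 16 h. Mean ± SD, n = 3, three independent experiments.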

[6] = target: T2, Macrophage migration inhibitory factor (Homo sapiens); assay: as §2, with “intracellular nitric oxide” for “intracellular TNF-alpha”, “at 16” for “at 4”, “by Griess assay” for “by ELISA”; type: cell-based; procedure, shortened: as §3
RAW264.7 = assay: Antiinflammatory activity in mouse RAW264.7 cells assessed as inhibition of LPS-induced nitrite production at 40 uM after 24 hrs by Griess assay; type: functional, cell-based
Procedure, shortened: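 RAW 264.7 macrophages (DMEM, 5% heat-inactivated FBS, 37 °C, 5% CO2) incubated 24 h with 0.1 μg/mL LPS with or without compound; nitrite in supernatant by Griess reagent. Mean ± SD, n = 3, representative of three independent experiments.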

SMILES	IC50 [1] [µM]	inhibition [3]	inhibition [4]	also measured
COC(=O)C[C@H]1CC(c2ccc(O)cc2)=NO1		Dose-dependent effect	Active	fold change (FC) [2]: 2.2; inhibition [5]: 128%; inhibition [6]: 128%
COc1ccc(-c2cc(C)nc(SCc3cccc(C(=O)O)c3)n2)cc1	45.5			
O=C(O)c1cccc(NC(=S)NC(=O)c2ccc(-c3ccccc3)cc2)c1		Dose-dependent effect	43%	inhibition [2]: 52%; inhibition (RAW264.7): Active
COc1cc(-c2nc3sc4c(c3c(=O)[nH]2)CCCC4)cc(Br)c1OCC(=O)O	22.6			
O=C(Nc1ccccc1C(=O)O)c1cc(S(=O)(=O)Nc2ccc(F)cc2)ccc1Cl	74.5			

More lines, main results first:

IC50 [1] [µM]	inhibition [3]	inhibition [4]	SMILES	also measured
102			O=C(O)CCC(=O)Nc1nc(-c2cc3ccccc3oc2=O)cs1	
85.6			O=C(O)C[C@@H](Cc1ccccc1)c1ccco1	
	Dose-dependent effect	55%	COc1cc(-c2nc3ccccc3s2)cc(Br)c1OCC(=O)O	inhibition [2]: 83%; inhibition (RAW264.7): Active
25.8			COc1ccc2c3c(c(=O)oc2c1OCC(=O)O)CCCC3	
	Dose-dependent effect	59%	COc1ccc(C(=O)O)cc1NC(=S)NC(=O)c1cc2ccccc2o1	inhibition (RAW264.7): Active; inhibition [5]: 131%; inhibition [6]: 131%
23.1			Cc1c(CCC(=O)O)c(=O)oc2cc(OCc3ccccc3Br)ccc12	
